Screening data from PubChem.
The list is not random: actives were taken first. Their share in the collection is about 4.8%.
UPR XBP1 act – activators of adaptive arm of unfolded protein response (XBP1); activation, % at 20 µM; CHO-XBP1 luciferase reporter, IRE1-XBP1 UPR activation, luminescence; percent of tunicamycin response, DMSO as zero; AID 463104; hit rate 0.33% among 330,000;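 active = versus positive control, 20 µM dose yields 30% or more activation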;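 also: 100% = tunicamycin at 10 µg/mL and 0% = DMSO only wells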
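Assay system: IRE1-XBP1 luciferase reporter CHO line. Input: 1000 cells/well. Buffer or medium: F12 with 10% serum. Doses: 20 µM, 1% DMSO. Times: overnight seeding at 37 °C, 6 h compound treatment at 37 °C. Technique: Steady-Glo luciferase glow luminescence, 10 min after reagent addition.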
Mdm2 MdmX PPI – disrupts the human Mdm2-MdmX interaction; inhibition, % at 8 µM; O15151+Q00987; SaOS-2 split-luciferase Mdm2/MdmX complementation, luminescence; hit rate 3% among 330,000;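 active = inhibition of at least 50% at 8 µM in the primary screen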
Target sequence (O15151 whole entry, looked up): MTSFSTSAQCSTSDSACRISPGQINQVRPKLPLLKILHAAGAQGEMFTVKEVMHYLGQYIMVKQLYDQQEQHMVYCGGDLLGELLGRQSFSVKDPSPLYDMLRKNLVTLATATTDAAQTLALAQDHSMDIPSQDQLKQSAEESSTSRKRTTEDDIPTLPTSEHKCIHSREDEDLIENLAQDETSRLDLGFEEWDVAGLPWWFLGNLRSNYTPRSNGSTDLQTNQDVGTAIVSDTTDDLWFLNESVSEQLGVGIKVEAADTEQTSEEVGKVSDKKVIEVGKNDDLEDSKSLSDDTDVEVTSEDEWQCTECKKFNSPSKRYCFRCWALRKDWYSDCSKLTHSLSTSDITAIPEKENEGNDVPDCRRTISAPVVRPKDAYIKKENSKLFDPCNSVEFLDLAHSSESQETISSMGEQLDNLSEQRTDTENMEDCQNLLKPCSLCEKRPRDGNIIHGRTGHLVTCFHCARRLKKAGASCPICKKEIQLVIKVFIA
Target sequence (Q00987 whole entry, looked up): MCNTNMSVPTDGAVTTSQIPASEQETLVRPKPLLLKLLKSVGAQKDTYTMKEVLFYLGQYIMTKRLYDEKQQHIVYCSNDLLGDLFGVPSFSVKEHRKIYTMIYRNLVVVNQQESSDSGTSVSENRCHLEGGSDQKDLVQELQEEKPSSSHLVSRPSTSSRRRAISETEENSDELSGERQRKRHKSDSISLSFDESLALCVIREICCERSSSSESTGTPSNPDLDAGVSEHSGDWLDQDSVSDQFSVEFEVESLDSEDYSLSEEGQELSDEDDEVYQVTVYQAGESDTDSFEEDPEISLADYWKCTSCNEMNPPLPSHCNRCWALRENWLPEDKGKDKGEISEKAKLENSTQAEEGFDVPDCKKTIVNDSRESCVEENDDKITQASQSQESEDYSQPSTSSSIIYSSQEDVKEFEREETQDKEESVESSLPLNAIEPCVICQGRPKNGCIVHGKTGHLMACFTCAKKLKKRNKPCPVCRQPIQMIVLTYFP
CHOP UPR activ – activators of apoptotic arm of unfolded protein response (CHOP) | CHO-CHOP luciferase reporter, UPR activation, luminescence; percent of tunicamycin response over DMSO baseline | activation, % at 10 µM | hit rate 0.34% among 330,000 | AID 449763;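 active = at 10 µM dose, activation of 40% or more, normalized to positive control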;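 also: 100% = tunicamycin at 10 µg/mL and 0% = DMSO alone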
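Test system: CHO CHOP reporter cells. Input: 500 CHO-CHOP cells per well. Medium: F12 with 10% FBS. Technique: luciferase luminescence. Measure: percent activation relative to tunicamycin control. Dosing: 10 µM compound, 0.5% DMSO. Timing: 16-18 h cell attachment, then 6 h compound exposure, 37 °C.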
SKKanGAS inh – inhibitors of SKKanGAS S. pyogenes growth in kanamycin (SK-promoter or general growth effect); inhibition, % at 7.5 µM; BacTiter-Glo, 6 h; hit rate 1.3% among 300,000;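 active = mean replicate score, as percent of positive control median, at least 50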;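 also: strain carries kanamycin resistance gene driven by streptokinase promoter and grows in 40 µg/ml kanamycin; loss of luminescence reflects streptokinase promoter inhibition or plain growth inhibition; 0% = median of DMSO wells and 100% = positive control at its reference dose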
Beta apoptosis – blocks beta cell apoptosis; INS-1E cytokine-induced death, ATP luminescence, 48 h; percent of positive-control rescue, neutral wells zero; protection from apoptosis, % (no concentration beside the values); hit rate 0.8% among 300,000; AID 435005;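 active = Every replicate reaches about 75%, or at least half do and their mean reaches it too, limit read from the data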;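 also: 0% = cytokine-treated negative control wells and 100% = positive control rescue; higher means more ATP so stronger rescue from cytokine killing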
CSC inhib – cancer stem cell inhibition; inhibition, % at 7.5 µM; hit rate 1.1% among 300,000; AID 2717; cancer stem cell-like cells viability, luminescence; in the data active = inhibition above about 75%; tested in HMLE shEcad cells
* hit, by the source's call; x = not tested or not shown.

SMILES	UPR XBP1 act	Mdm2 MdmX PPI	CHOP UPR activ	SKKanGAS inh	Beta apoptosis	CSC inhib
CCCCn1c(=O)c(C(=O)Nc2ccccn2)c(O)c2ccccc21	1	30	2	53*	29	23
CN1C2CCC1/C(=C/c1ccccn1)C(=O)/C2=C\c1ccccn1	x	x	x	x	100*	38
O=C1NC(=O)N(CCNc2ncc(C(F)(F)F)cc2Cl)C(=O)C1Cc1ccc(Cl)cc1 (stereo not given)	-2	-12	0	6	-3	-12
OC1/C(=C/c2ccccc2C(F)(F)F)N2CCC1CC2 (stereo not given)	-2	23	-1	4	-5	0
O=C(c1ccccc1F)N1C[C@H]2C[C@@H](C1)c1cccc(=O)n1C2	-1	24	0	-1	1	1
CC(C)c1ccc(N2C(=O)NC(=O)/C(=C/C=C/c3ccco3)C2=O)cc1	x	x	x	5	65	98*
CCC(=O)N1N=C(c2c(O)n(CCc3ccccc3)c(=O)[nH]c2=O)CC1c1ccc(OC)c(OC)c1 (stereo not given)	3	22	2	100*	-2	3
COC(=O)C1=C(c2ccc(F)cc2F)C[C@@H]2CC[C@H]1N2C(=O)N1CCCCC1	-2	17	3	x	-2	4
CN(C)C1C(=O)C(C(N)=O)=C(O)C2(O)C(=O)C3=C(O)c4c(O)cccc4C(C)(O)C3CC12 (stereo not given)	x	x	x	102*	4	-9
Cc1cc(C)cc(N2C(=O)NC(=O)/C(=C\C=C\c3ccco3)C2=O)c1	x	x	x	5	14	17
CC/C(=N\Nc1ccccc1)c1c(O)n(-c2ccc(OC)cc2)c(=O)[nH]c1=O	-1	-7	1	4	2	76*
Nc1c(C(=O)OCc2ccccc2)c2nc3ccccc3nc2n1Cc1cccs1	-1	28	1	56*	-19	70
COc1cccc(C2(O)CCSCC2CN(C)C)c1 (stereo not given)	1	6	-1	2	-5	15
CC(C)c1ccc(-n2c(O)c(/C=N/NC(=O)c3ccccc3O)c(=O)[nH]c2=S)cc1	-4	-4	0	70*	-6	-4
C/C(=N\N1CCN(C)CC1)c1c(O)n(Cc2ccccc2)c(=O)[nH]c1=O	-1	6	1	-16	x	-9
COc1ccc(CCn2c(O)c(C=NCCN3CCCCC3)c(=O)[nH]c2=O)cc1OC	0	11	3	2	x	0
O=c1[nH]c(=O)n(Cc2ccc(F)cc2)c(O)c1/C=N/Nc1ccccc1	-1	22	-1	11	3	79*
O=C(N/N=C/c1c(O)n(C2CCCCC2)c(=S)[nH]c1=O)c1ccccc1O	-2	18	-3	55*	2	24
COC(=O)C1=C(c2ccc(F)cc2OCc2ccccc2)C[C@@H]2CC[C@H]1N2C(=O)NCc1ccccc1	-1	14	0	x	5	24
Cc1cc(-c2ccccc2)cc(C)[n+]1Cc1ccccc1	2	-19	0	-1	109*	-15
c1ccc2c(CN3CCCCCC3)c[nH]c2c1	12	23	7	-9	100*	-13
CC(C)Nc1ccc(Nc2ccccc2)cc1	-3	27	7	9	113*	4
CCOCC(=O)NC1CCSC1=O (stereo not given)	2	11	-1	5	-8	-11
O=C(Nc1nccs1)c1c(O)c2c(n(Cc3ccco3)c1=O)CCCC2	3	35	2	55*	-1	9
C=CCn1c(O)c(C(CC)=Nc2ccc(N(C)C)cc2)c(=O)[nH]c1=O	-3	11	15	57*	-4	-3
SMILES	UPR XBP1 act	Mdm2 MdmX PPI	CHOP UPR activ	SKKanGAS inh	Beta apoptosis	CSC inhib
CC(C)c1ccc(-n2c(O)c(/C=N/NC(=O)c3ccncc3)c(=O)[nH]c2=O)cc1	-4	-15	3	1	2	0
CC1CCC(C(C)C)C(OC(=O)COC(=O)c2ccccc2N)C1 (stereo not given)	1	17	1	67*	9	23
CCCCCn1c(=O)c(C(=O)NCc2ccccc2Cl)c(O)c2ccccc21	-2	28	2	14	101*	4
COc1ccc2[nH]c(C)c(CCNCc3cc(OC)c(OC)c(OC)c3)c2c1	2	-13	-2	3	4	-9
Clc1ccc(C(Cn2ccnc2)OCc2csc3c(Cl)cccc23)c(Cl)c1 (stereo not given)	0	32	0	x	86*	107*
O=C(Nc1ccccc1)c1c(O)c2c(n(Cc3ccco3)c1=O)CCCC2	0	22	0	-4	x	6
O=c1[nH]c(=O)n(CCC2=CCCCC2)c(O)c1/C=N/Nc1ccccc1	-1	9	2	-10	0	97*
O=C1NC(=O)N(Cc2ccc(F)cc2)C(=O)/C1=C\C=C\c1ccco1	-1	9	-1	-6	-2	13
C[n+]1c(-c2ccccc2)cc(-c2ccc(Cl)cc2)cc1-c1ccccc1	-3	23	-2	-2	39	4
CN(C)S(=O)(=O)c1cccc(C(=O)N2CCC(C(=O)O)(c3ccccc3)CC2)c1	0	-10	3	3	-3	-5
COc1ccccc1-n1c(-c2ccc(C)cc2)nc2ccccc2c1=O	-3	7	3	-2	x	x
COc1ccc(CNCCc2ccc(Cl)cc2)c(OC)c1OC	-5	0	-2	1	4	3
CCN(CC)C(=O)c1ccc(NC(=O)Nc2ccccc2F)cc1	-10	-74	-6	71*	68	81*
Cc1ccc(OP(=O)(NCc2ccccc2)Oc2ccc(C)cc2)cc1	-4	12	-1	18	6	7
O=c1[nH]c(=S)n(Cc2ccc(F)cc2)c(O)c1/C=N/N1CCCCCC1	-3	9	3	26	-2	25
CCC1(C)CN(S(=O)(=O)OCC(Cl)(Cl)Cl)C(=O)N1 (stereo not given)	3	-31	-3	-3	-6	-11
c1ccc2c3c([nH]c2c1)C1(CCNCC1)NCC3	-2	18	1	-13	87*	-2
Nc1ccc(CCN2CCN(c3cccc(C(F)(F)F)c3)CC2)cc1	-3	13	0	0	-2	95*
COC(=O)C1=C(c2cc3ccccc3s2)C[C@@H]2CC[C@H]1N2C(=O)N1CCC(C)CC1	-5	-10	-1	15	-3	31
